Assay results: ChEMBL document CHEMBL4351001, “2-Aminoimidazole-based antagonists of the 5-HT6 receptor - A new concept in aminergic GPCR ligand design” (Eur J Med Chem, 2019)
Activity calls are given as the source filed them. The calls are words filed in the database; no cut-off is given here.

How the values were obtained:
[1] = target: T1, 5-hydroxytryptamine receptor 1A (Homo sapiens, UniProt P08908); experiment: Displacement of [3H]-8-OH-DPAT from human 5HT1A receptor expressed in HEK293 cells incubated for 1 hr by liquid scintillation counter method; format: cell-based; conditions: read-out: Ki
T1 sequence (P08908 whole entry): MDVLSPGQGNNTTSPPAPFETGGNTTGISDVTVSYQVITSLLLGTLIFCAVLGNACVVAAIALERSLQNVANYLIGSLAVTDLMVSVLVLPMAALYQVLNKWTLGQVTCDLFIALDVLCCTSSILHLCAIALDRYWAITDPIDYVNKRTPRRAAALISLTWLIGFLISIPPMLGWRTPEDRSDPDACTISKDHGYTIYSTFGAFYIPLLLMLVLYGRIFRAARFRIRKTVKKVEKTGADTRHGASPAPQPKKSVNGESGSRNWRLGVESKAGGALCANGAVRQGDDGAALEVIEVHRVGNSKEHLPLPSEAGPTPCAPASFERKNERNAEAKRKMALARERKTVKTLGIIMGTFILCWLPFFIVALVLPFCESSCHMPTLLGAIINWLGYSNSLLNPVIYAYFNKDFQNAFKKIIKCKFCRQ
Method in brief: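 HEK293 cells stably expressing human 5-HT1AR; membranes in 50 mM Tris–HCl, 0.1 mM EDTA, 4 mM MgCl2, 10 μM pargyline, 0.1% ascorbate; incubated 1 h at room temperature, then filtered. Nonspecific binding defined with 10 μM 5-HT.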

[2] = target: 5-hydroxytryptamine receptor 2A (Homo sapiens, UniProt P28223); experiment: Displacement of [3H]ketanserin from human 5HT2A receptor expressed in CHOK1 cells incubated for 1 hr by liquid scintillation counter method; format: cell-based; conditions: read-out: Ki
HepG2 = experiment: Cytotoxicity against human HepG2 cells assessed as cell membrane damage measured after 24 hrs by Toxilight assay; format: cell-based; conditions: HepG2, 24 h
Method in brief: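 HepG2 cells seeded at 2x10^4 per well in DMEM with 10% FBS, grown 24 h (37°C, 5% CO2), then exposed 24 h to 1, 10, 50 and 100 μM compound. Viability read with PrestoBlue (fluorescence); membrane damage by ToxiLight (luminescence).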

Cytochrome P450 3A4 = Cytochrome P450 3A4 (Homo sapiens, UniProt P08684); experiment: Inhibition of human recombinant CYP3A4 expressed in Escherichia coli at […] using luciferin PFBE as substrate preincubated for 5 mins followed by NADPH addition measured after 30 mins by P450-Glo luminescence assay; format: ADME; conditions: recombinant enzyme, 0.5 h
[3] = target: Histamine H1 receptor (Homo sapiens) (UniProt P35367); experiment: Displacement of [3H] pyrilamine from human recombinant H1 histamine receptor at 10^-6 M measured after 60 mins by scintillation counting method relative to control
[4] = target: Histamine H1 receptor (Homo sapiens) (UniProt P35367); experiment: Agonist activity at human recombinant H1 histamine receptor at 10^-5 M relative to control
[5] = target: T2, 5-hydroxytryptamine receptor 2C (Homo sapiens) (UniProt P28335); experiment: Displacement of [3H]mesulergine from human recombinant 5HT2C serotonin receptor at 10^-6M incubated for 120 mins by scintillation counter method relative to control
T2 sequence (whole entry): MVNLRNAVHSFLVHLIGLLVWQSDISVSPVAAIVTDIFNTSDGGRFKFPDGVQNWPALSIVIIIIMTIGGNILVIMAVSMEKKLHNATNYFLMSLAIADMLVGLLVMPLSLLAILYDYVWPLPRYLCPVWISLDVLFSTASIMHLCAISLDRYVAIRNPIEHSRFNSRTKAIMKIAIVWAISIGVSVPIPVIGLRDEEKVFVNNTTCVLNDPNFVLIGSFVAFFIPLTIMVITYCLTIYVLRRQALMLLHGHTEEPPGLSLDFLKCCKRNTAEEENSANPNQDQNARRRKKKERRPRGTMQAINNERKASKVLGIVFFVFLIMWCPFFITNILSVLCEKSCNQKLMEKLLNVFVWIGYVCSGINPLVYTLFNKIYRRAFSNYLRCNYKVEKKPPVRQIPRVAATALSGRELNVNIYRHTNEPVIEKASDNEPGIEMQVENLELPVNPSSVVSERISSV

[6] = target: T2, 5-hydroxytryptamine receptor 2C (Homo sapiens); experiment: Agonist activity at human 5HT2C serotonin receptor at 10^-5 M relative to control
[7] = target: 5-hydroxytryptamine receptor 2B (Homo sapiens) (UniProt P41595); experiment: Antagonist activity at human recombinant 5HT2B receptor expressed in CHOK1 cells at 10^-6 M measured after 30 mins by HTRF assay relative to control; format: cell-based; design: scale not given: the % may be the effect or the level left
Rattus norvegicus [8] = experiment: Reversal of scopolamine induced cognitive impairment impairment in Sprague-Dawley rat at 1 mg/kg, po pre treated for 2 hrs followed by scopolamine addition further treated for 30 mins and measured after 1 hr by novel object recognition test; format: functional, organism-based
Method in brief: (§1)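 Male Sprague–Dawley rats (~250 g); open-field habituation 5 min 24 h before test. Compounds p.o. 120 min and scopolamine 1.25 mg/kg i.p. 30 min before 3-min familiarization trial; 3-min recognition trial 1 h later. Exploration video-tracked; discrimination index computed; one-way ANOVA with Newman–Keuls; n = 9–10 per group; mean ± SEM.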

Rattus norvegicus [9] = experiment: Reversal of scopolamine induced cognitive impairment in Sprague-Dawley rat assessed increase in discrimination index at 0.3 mg/kg, po cotreated with 0.3 mg/kg of donepezil pre treated for 2 hrs followed by scopolamine addition further treated for 30 mins and measured after 1 hr by novel object recognition test; format: functional, organism-based; method in brief: as §1
in vitro = conditions: rat, microsomes

Chain of Histamine H1 receptor (Homo sapiens) (P35367 whole entry): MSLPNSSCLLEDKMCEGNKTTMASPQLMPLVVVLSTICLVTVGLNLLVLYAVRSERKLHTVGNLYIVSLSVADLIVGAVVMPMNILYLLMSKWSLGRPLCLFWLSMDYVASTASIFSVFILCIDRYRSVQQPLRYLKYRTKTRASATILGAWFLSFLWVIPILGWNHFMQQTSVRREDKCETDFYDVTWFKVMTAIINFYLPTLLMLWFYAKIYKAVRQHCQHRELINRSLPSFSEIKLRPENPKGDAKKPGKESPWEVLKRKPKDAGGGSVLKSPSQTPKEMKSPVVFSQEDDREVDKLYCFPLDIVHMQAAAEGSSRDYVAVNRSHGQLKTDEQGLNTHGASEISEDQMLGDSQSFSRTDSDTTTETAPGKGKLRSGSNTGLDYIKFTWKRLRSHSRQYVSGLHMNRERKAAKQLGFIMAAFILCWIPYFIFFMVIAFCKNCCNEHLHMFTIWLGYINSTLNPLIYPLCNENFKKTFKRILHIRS
Chain of 5-hydroxytryptamine receptor 2B (Homo sapiens) (P41595 whole entry): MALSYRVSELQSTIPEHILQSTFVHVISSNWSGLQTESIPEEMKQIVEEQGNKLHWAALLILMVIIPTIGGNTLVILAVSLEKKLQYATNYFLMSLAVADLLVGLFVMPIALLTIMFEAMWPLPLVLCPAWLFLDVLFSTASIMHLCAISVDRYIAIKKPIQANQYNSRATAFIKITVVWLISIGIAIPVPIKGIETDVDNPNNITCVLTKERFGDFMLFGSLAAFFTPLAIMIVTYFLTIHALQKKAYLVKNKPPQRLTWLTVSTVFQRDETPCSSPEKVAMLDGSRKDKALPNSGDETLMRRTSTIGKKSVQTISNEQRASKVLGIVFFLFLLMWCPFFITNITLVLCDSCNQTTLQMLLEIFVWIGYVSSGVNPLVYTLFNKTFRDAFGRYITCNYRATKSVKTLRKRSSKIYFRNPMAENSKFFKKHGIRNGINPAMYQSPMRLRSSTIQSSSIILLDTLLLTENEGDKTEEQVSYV
Chain of 5-hydroxytryptamine receptor 2A (P28223 whole entry): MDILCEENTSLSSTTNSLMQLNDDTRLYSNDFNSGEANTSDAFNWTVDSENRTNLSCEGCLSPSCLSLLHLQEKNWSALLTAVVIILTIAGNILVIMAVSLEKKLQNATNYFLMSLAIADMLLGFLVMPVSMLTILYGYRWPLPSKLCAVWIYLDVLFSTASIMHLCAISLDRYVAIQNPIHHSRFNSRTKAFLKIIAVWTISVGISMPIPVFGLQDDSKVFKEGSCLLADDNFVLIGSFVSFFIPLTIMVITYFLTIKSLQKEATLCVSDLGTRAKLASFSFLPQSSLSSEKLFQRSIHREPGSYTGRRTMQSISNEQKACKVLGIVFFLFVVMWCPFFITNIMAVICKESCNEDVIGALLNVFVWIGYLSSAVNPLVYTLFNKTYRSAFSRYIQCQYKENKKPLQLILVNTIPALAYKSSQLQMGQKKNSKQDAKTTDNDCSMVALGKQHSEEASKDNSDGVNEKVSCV
Chain of Cytochrome P450 3A4 (P08684 whole entry): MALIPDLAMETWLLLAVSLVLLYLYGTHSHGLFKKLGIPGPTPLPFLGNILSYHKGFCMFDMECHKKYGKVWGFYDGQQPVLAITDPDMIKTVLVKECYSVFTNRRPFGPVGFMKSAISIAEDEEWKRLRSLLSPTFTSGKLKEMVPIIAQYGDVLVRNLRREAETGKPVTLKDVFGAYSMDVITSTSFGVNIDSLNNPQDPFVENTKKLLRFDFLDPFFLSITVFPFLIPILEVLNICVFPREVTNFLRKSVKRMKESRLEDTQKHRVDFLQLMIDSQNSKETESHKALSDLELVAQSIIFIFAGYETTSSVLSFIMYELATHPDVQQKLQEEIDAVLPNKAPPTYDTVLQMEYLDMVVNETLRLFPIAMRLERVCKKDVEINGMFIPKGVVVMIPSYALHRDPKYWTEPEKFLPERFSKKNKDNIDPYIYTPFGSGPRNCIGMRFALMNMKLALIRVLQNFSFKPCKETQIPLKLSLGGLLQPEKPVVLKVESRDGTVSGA

For `Cc1nc(N)[nH]c1-c1cn(S(=O)(=O)c2cccc3ccccc23)c2ccccc12.Cl`, the Ki [1] was greater than 10 µM, the Ki [2] was 0.49 µM and the IC50 (HepG2) was 18.4 µM. The INH (Cytochrome P450 3A4) was “Active”, the inhibition [3] was 70.1% and the Activity [4] was -1.3%. It also gave an inhibition [5] of 52.7%, an Activity [6] of 21.3% and an Activity [7] of -2.8%. For the same molecule, the Activity (Rattus norvegicus [8]) was “Active”, the Activity (Rattus norvegicus [9]) was “Active” and the half-life (in vitro) was 23 min.
